How the values were obtained:
Type in all cases: cell-based
[1] = molecular target: T1, Aryl hydrocarbon receptor (Mus musculus, UniProt P30561); assay: Effect on AhR-mediated CYP1A1 activation in mouse Hepa1c1c12 cells at 20 uM after 18 hrs by Western blot analysis; settings: in the assay text read “semi-quantitative RT-PCR analysis” for “Western blot analysis”
T1 sequence (P30561 whole entry): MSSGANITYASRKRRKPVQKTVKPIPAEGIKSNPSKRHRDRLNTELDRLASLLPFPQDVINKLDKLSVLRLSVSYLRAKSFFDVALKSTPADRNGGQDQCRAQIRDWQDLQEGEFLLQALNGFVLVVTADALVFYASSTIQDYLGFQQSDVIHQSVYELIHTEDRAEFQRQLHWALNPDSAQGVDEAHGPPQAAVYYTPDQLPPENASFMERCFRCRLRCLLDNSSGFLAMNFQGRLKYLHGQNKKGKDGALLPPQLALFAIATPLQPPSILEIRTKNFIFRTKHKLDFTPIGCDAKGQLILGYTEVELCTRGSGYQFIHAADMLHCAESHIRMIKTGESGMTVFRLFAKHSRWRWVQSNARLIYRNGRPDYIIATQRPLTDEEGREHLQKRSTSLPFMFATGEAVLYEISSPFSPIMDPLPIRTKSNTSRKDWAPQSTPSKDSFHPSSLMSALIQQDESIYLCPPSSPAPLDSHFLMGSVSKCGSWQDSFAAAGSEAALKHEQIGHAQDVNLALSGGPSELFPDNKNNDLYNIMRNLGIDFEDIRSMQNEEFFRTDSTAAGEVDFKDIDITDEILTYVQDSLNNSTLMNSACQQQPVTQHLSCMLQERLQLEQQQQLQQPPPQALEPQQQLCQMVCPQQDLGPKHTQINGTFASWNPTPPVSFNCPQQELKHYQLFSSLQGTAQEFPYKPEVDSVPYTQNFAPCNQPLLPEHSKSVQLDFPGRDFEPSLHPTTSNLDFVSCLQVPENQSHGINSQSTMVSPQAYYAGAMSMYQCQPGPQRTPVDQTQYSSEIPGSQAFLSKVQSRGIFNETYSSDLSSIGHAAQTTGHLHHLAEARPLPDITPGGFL
How it was run: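 Pair of Hepa1c1c7-derived lines: C12 (much reduced AhR) and C12 re-expressing WT AhR. Cells in DMEM/10% FBS with antibiotics under 5% CO2 were given 20 µM for 18 h, vehicle 0.1% DMSO, TCDD 1 nM as reference. Target genes (CYP1A1, NADPH-QO) assessed by semi-quantitative RT-PCR with GAPDH control. AhR shown by blot of 30 µg whole-cell lysate.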

[2] = molecular target: T2, Aryl hydrocarbon receptor (AhR) ligand-binding domain (Mus musculus, UniProt P30561); assay: Induction of mouse AhR LBD transcriptional activity in mouse hepa1 cells transfected with AhR response element co expressed with XRE after 6 hrs by luciferase reporter gene assay relative to control; settings: read-out: FC
T2 sequence (P30561 whole entry): T1 sequence (P30561 whole entry)
How it was run: (§1)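 Mouse Hepa1 cells carrying an AhRE/XRE-luciferase reporter, grown in DMEM/10% FBS with penicillin/streptomycin under 5% CO2. Test agents from DMSO stocks, final 20 µM, were applied for 6 h and reporter activity then measured. Fold activation was graded: ≥8 very strong, >4 strong, […].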

[3] = molecular target: T1, Aryl hydrocarbon receptor; assay: Induction of nuclear translocation of AhR from cytosol in mouse Hepa1 cells at 20 uM after 60 mins using DAPI staining by microscopic analysis; settings: hepa1, 1 h
How it was run: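 Hepa1 cells given test agents for 60 min, then fixed. They were immunostained for AhR with FITC-labelled secondary antibody and counterstained with DAPI for nuclei. AhR nuclear localization was imaged by fluorescence microscopy.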

[4] = molecular target: T1, Aryl hydrocarbon receptor; assay: Induction of mouse AhR LBD transcriptional activity in mouse hepa1 cells transfected with AhR response element co expressed with XRE at 20 uM after 6 hrs by luciferase reporter gene assay in presence of 6-hydroxy-7-methoxyflavone; how it was run: as §1

O=C1CC(c2ccccc2)Oc2cc(O)cc(O)c21 (single isomer, unassigned) [PINOCEMBRIN]
Activity [1]: Active | fold induction at 6 h [2]: 8 | Activity [3]: Active

Cc1ccc2oc(-c3ccccc3)cc(=O)c2c1 [6-METHYLFLAVONE]
fold induction at 6 h [2]: 4.8

COc1cc(O)c2c(=O)cc(-c3ccccc3)oc2c1 [TECHTOCHRYSIN]
Activity [1]: Active | Activity [4]: Not Active | fold induction at 6 h [2]: 11.3 | Activity [3]: Active

O=c1cc(-c2ccccc2O)oc2c(O)c(O)ccc12
fold induction at 6 h [2]: 2.8

COc1ccc2c(=O)c(-c3ccccc3)coc2c1
fold induction at 6 h [2]: 2.7

Cc1ccc2oc(-c3ccccc3)c(O)c(=O)c2c1
fold induction at 6 h [2]: 2.5

Clc1cc2c(cc1Cl)Oc1cc(Cl)c(Cl)cc1O2 [2,3,7,8-TETRACHLORODIBENZO-P-DIOXIN]
fold induction at 6 h [2]: 21
